Most compounds without a hit are left out; they make up all but 4.3% or so of the library.
Rin1 Abl inh = inhibitors of Rin1-Abl protein binding, primary screen, biochemical, TR-FRET; Tyrosine-protein kinase ABL1 (Homo sapiens) + Ras and Rab interactor 1 (Homo sapiens), …; inhibition, % at 7.35 µM; 0.4% of 360,000 active; AID 588664, 2011; in the data active = inhibition above about 5%, passing the limit was not always enough
UBC13 inh = UBC13 polyubiquitin chain formation inhibitors, primary screen, biochemical, TR-FRET, uHTS; Ubiquitin-conjugating enzyme E2 N (Homo sapiens), P61088; inhibition, % at 20 µM; 0.47% of 330,000 active; AID 485273, 2010; in the data active = inhibition above about 45%, passing the limit was not always enough; inconclusive = no clear call, values can overlap the other calls
Target sequence (P61088 whole entry, looked up): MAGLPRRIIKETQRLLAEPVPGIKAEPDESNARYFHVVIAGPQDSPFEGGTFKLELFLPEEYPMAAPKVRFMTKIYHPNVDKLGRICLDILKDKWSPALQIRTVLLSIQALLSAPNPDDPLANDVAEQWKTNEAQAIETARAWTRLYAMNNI
PREPL inh = PREPL enzyme inhibitors, primary screen, biochemical, fluorescence polarization; Prolyl endopeptidase-like (Homo sapiens), Q4J6C6; recombinant PREPL, fluorescence polarization activity-based probe; inhibition, % at 5.96 µM; 0.68% of 320,000 active; AID 2751, 2010; in the data active = inhibition above about 43%;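 also: 0% = enzyme with DMSO and 100% = wells lacking enzyme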
UBC9 SUMO inh = inhibitors of in vitro SUMOylation cascade, primary screen, biochemical, HTRF, uHTS; SUMO-conjugating enzyme UBC9 (Homo sapiens), P63279; HTRF SUMOylation assay, SAE1/SAE2 + UBC9; inhibition, % at 35 µM; 0.36% of 290,000 active; AID 2006, 2009; in the data active = inhibition above about 50%, passing the limit was not always enough; inconclusive = no clear call, values can overlap the other calls
ALR H2O2 inh = inhibitors of human ALR sulfhydryl oxidase, primary screen, biochemical, H2O2 detection, HRP-luminol luminescence, single point. FAD-linked sulfhydryl oxidase ALR (Homo sapiens), P55789. purified ALR, DTT oxidation. inhibition, % (test concentration not listed). 3.8% of 290,000 active. AID 485317, 2010;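 active = mean replicate inhibition above about 79%, with every replicate also reaching it, limit read from the data; inconclusive = only one of the two criteria met; inactive = mean below limit and not every replicate reaching it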
Target sequence (P55789 whole entry, looked up): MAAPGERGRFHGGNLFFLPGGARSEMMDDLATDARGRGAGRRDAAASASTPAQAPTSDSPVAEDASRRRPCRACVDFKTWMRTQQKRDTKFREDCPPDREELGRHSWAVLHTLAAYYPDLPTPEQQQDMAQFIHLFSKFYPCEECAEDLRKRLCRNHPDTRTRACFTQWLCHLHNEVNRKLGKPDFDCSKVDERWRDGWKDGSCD
RBBP9 inhibitor = human RBBP9 inhibitors, primary screen, biochemical, fluorescence polarization, FP-Rh probe, HTS; Serine hydrolase RBBP9 (Homo sapiens), O75884; recombinant RBBP9; inhibition, % at 7.94 µM; 0.2% of 220,000 active; AID 1515, 2009;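 active = inhibition above the campaign mean of all tested compounds plus 3 SD, cut at about 14% in these data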;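 also: plate controls were DMSO wells with RBBP9 for no effect and wells lacking RBBP9 protein for full effect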
Target sequence (O75884 whole entry, looked up): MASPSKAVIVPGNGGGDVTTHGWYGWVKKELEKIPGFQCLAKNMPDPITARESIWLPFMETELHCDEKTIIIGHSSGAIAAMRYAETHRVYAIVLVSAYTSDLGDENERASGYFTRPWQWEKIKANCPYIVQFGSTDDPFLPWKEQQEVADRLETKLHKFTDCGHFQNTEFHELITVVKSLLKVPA
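Material: RBBP9 protein. Amount: RBBP9 at 2.5 µM in dispensed solution, before mixing. Schedule: 30 min then 45 min, 25 °C. Medium: Tris buffer pH 8.0, NaCl, Pluronic. Measured by: fluorescence polarization. Measure: percent inhibition from mP, scaled between DMSO and no-protein wells. Replication: one well per compound.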
An asterisk follows results filed as active; ? = inconclusive; . = not tested or not shown.

SMILES	Rin1 Abl inh	UBC13 inh	PREPL inh	UBC9 SUMO inh	ALR H2O2 inh	RBBP9 inhibitor
CCCS(=O)(=O)NC(=O)C1(C)CCN(C(=O)c2cccnc2Oc2ccccc2)C1 (stereo unspecified)	-3.4	.	.	.	.	.
CC(C)N1CCC2(CC1)C(C#N)=C(N)NC(S)=C2C#N	.	1.2	49.2*	52.0*	-6.1	1.1
COc1ccc2c(c1OC)C(CC(C)=O)N1CCc3cc4c(cc3C1C2=O)OCO4 (stereo unspecified)	3.2	.	.	.	.	.
CN1CCN(C/C(=C2/N=C(c3ccccc3)OC2=O)N(C)C)CC1	-2.6	2.4	22.3	9.5	97.8*	-5.7
Cc1[nH]c2ccccc2c1N=Nc1ccc(F)cc1	-1.2	-1.6	16.2	2.2	98.2*	-7.5
C/C(=N\NC(=O)CCc1ccc(S(=O)(=O)N2CCOCC2)cc1)c1ccccc1Cl	4.3	-3.0	9.0	11.1	98.5*	-9.5
COc1ccc(NC2CCCN(C(=O)c3cccc(N4CCNC4=O)c3)C2)cc1 (stereo unspecified)	1.3	1.7	7.3	-4.4	99.3*	.
COc1ccc(C2c3ccc4ccccc4c3Oc3ncn(CCN4CCOCC4)c(=N)c32)cc1 (stereo unspecified)	-3.5	4.4	43.6*	15.9	-53.4	-5.7
COc1ccccc1C(CNC(=O)C(CCSC)NC(=O)c1ccccc1Cl)N1CCCC1 (stereo unspecified)	0.0	.	.	.	.	.
NS(=O)(=O)c1ccc(N/N=C/c2ccccc2C(=O)O)c([N+](=O)[O-])c1	-2.6	-81.5	15.8	8.8	-17.5	1.8
COc1cc2[nH]c3ccccc3c2cc1C	-0.5	13.4	-0.3	-21.2	81.0*	.
CCCCCCCCNCCS(=O)(=O)NC1CCCCC1	-0.1	.	.	.	.	.
CC(C)c1nc(=S)n(-c2ccccc2)[nH]1	0.2	-3.8	-9.7	-19.3	89.5*	-4.5
Cc1ccc(CCNC(=O)CS(=O)Cc2nc(-c3ccccc3Cl)oc2C)cc1 (stereo unspecified)	1.7	5.2	-19.0	-13.2	98.7*	.
Nc1c(C(=O)NC2CC2)sc2nc3c(c(-c4ccco4)c12)CC/C3=C/c1ccco1	12.9*	.	34.2	?	13.2	0.8
COc1cccc(NC(=O)CSc2c3c(nc4ccccc24)CCCC3)c1	-5.8	18.0	-5.2	7.4	99.2*	-3.6
CCNc1nc(NCC)nc(N/N=C/c2cc(OC)c(OC)c(OC)c2)n1	-3.2	-9.5	9.5	17.8	7.5	-2.5
Cc1cccc(NC(=S)Nc2ccc(N3CCOCC3)cc2)c1C	-3.8	4.9	11.2	-4.1	98.5*	-9.0
N#CC1=C(N)NC(SCC(=O)O)=C(C#N)C12CCCC2	-1.0	-13.9	13.3	11.6	6.9	6.9
CN(C)CCNC(=O)CN1C(=O)CSc2ccc(S(=O)(=O)N3CCCCC3)cc21	2.5	3.4	3.4	.	-10.6	.
COc1ccccc1NC(=O)Nc1ccc(N2CCOCC2)cc1	1.7	8.1	11.2	4.1	49.6	1.8
CC(C)(C)n1nnnc1C(c1cccnc1)N1CCN(c2ccccc2)CC1 (stereo unspecified)	-7.3	-8.3	-1.6	2.6	73.9	-0.5
COc1nccnc1NS(=O)(=O)c1ccc(NC(=S)NC(=O)c2ccccc2)cc1	0.1	8.7	0.2	-2.3	87.2*	2.9
O=C(N/N=C/c1ccc(O)cc1O)/C(=C/c1ccccc1)CCO	-0.6	4.4	10.5	-7.3	81.0*	3.4
O=C(NC(Cc1ccccc1)C(=O)O)/C(=C\c1ccc([N+](=O)[O-])cc1)NC(=O)c1ccco1 (stereo unspecified)	0.0	-12.2	1.2	18.9	-2.7	.
SMILES	Rin1 Abl inh	UBC13 inh	PREPL inh	UBC9 SUMO inh	ALR H2O2 inh	RBBP9 inhibitor
O=C(CCN1C(=O)/C(=C/c2ccc(F)cc2)SC1=S)NNC(=O)c1ccncc1	-0.2	-20.0	-85.4	-11.9	0.5	-1.1
O=C(Nc1cc([N+](=O)[O-])ccc1O)c1ccc2c(c1)C(=O)N(Cc1ccco1)C2=O	-1.8	-32.2	5.8	-0.8	98.3*	.
CN(C)c1ccc(NC(=O)CSc2nnc(-c3cnccn3)n2C)cc1	-2.6	-1.1	11.7	-23.2	99.3*	.
C=CCn1c(SCC(=O)Nc2cc(OC)c(NC(=O)c3ccco3)cc2OC)nnc1-c1ccncc1	-0.1	-3.2	4.6	-12.8	-11.5	-1.5
O=C(NCC1CC1)Nc1cccs1	-3.5	-0.9	8.4	3.0	98.5*	-2.2
C/C(=N\NC(=O)c1ccncc1)c1ccc(N(C)C)cc1	1.9	-5.1	0.8	2.3	91.1*	-4.4
O=C(NCc1ccccc1)C(=O)NCC(c1ccco1)N1CCN(c2ccccc2F)CC1 (stereo unspecified)	4.7*	-7.5	-48.8	2.7	-5.0	3.0
O=C(NCc1ccccn1)c1ccc2c(c1)N(Cc1ccccc1)CCS2	-2.0	18.9	14.7	28.4	98.1*	-1.3
S=c1[nH]nc(Cc2n[nH]c(=S)n2-c2ccccc2)n1-c1ccccc1	-2.8	-3.6	-3.9	12.2	93.4*	.
O=C(NCc1ccco1)c1cc2sccc2n1Cc1ccccc1	-0.6	-1.8	-2.1	7.4	92.8*	-9.8
CCOC(=O)C1(CCc2ccccc2)CCN(C(=O)c2occc2C)CC1	-4.0	-1.0	-2.5	9.4	1.1	-9.0
CC1Cc2ccccc2N1c1ncnc(N)c1[N+](=O)[O-] (stereo unspecified)	-4.6	-2.1	16.5	8.8	-0.6	-5.9
CN(C)S(=O)(=O)c1cccc(-c2cn3cccnc3n2)c1	7.1	16.7	-0.6	33.9	98.6*	1.9
Nc1ccccc1C#Cc1ccc2[nH]ccc2c1	1.8	5.9	14.2	.	97.5*	.
CC(C)CC(=O)N1CCN(C(=O)c2ccc(F)cc2)CC1	-0.4	4.8	2.5	-1.6	-5.7	.
COc1cc(OC)c2c(-c3cccc(-c4ccc(F)c(Cl)c4)c3)cc(=O)oc2c1	-0.1	.	.	.	.	.
Cc1cccc(Nc2nc(N)nc(CCl)n2)c1C	3.0	9.6	-10.8	-31.2	90.6*	4.7
CCOC(=O)NC(Cc1c[nH]c2ccccc12)C(=O)NCCc1ccc(S(N)(=O)=O)cc1 (stereo unspecified)	1.2	-3.9	14.2	20.4	-10.1	.
CCn1c(=O)cc(SCC(=O)NCCCN2CCC(C)CC2)c2ccccc21	-14.6	22.1	22.3	20.3	-4.6	-4.7
Cc1nn(CCCC(=O)NC(C)c2ccccc2)c(=O)c2nn(-c3ccccc3)c(C)c12 (stereo unspecified)	3.1	-2.0	7.4	-0.6	-1.4	.
CCN(CC)S(=O)(=O)c1cccc(C(=O)N/N=C(\C)c2ccc(O)cc2O)c1	-2.7	25.5	-1.3	19.8	86.3*	-3.2

Screening results (PubChem BioAssay)
